These results are taken from ChEMBL document CHEMBL1132437, “Synthesis and antimicrobial activity of 4H-4-oxoquinolizine derivatives: consequences of structural modification at the C-8 position” (1999).

The test system of experiment [1] is Staphylococcus aureus. The experiment is described as follows: In vitro antibacterial activity against gram-positive Staphylococcus aureus 1775. In kind it is functional. As to conditions: Staphylococcus aureus; read-out: MIC. The gist of the method: (§1)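 Agar dilution MIC determination following the National Committee for Clinical Laboratory Standards recommendations.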

Experiment [2] concerns Mus musculus. The experiment can be described thus: In vivo efficacy against Escherichia coli JUHL in mouse protection test after by oral gavage. It counts as functional. The gist of the method: (§2)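 Mouse protection model: mice infected intravenously with 100-fold LD50 of the organism. Compound given by subcutaneous injection or oral gavage at 1 and 5 h after infection, over a dose range. Deaths tracked for 7 days post-inoculation. ED50 is the dose giving 50% survival of treated mice over the trial.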

A further experiment concerns Streptococcus pyogenes. The experiment is described as follows: In vitro antibacterial activity against gram positive Streptococcus pyogenes 930. It counts as functional. The following applies: Streptococcus pyogenes; read-out: MIC. The gist of the method:
as §1

The subject of experiment [3] is Pseudomonas aeruginosa. The experiment can be described thus: In vitro antibacterial activity against Gram-negative Pseudomonas aeruginosa 5007. In kind it is functional. As to conditions: Pseudomonas aeruginosa; read-out: MIC. The gist of the method: as §1
The subject of experiment [4] is Staphylococcus aureus. The experiment can be described thus: In vitro antibacterial activity against gram-positive Staphylococcus aureus NCTC 10649M. It counts as functional. As to conditions: Staphylococcus aureus, NCTC 10649; read-out: MIC. The gist of the method: as §1
Experiment [5] has as its system Staphylococcus aureus. The experiment can be described thus: In vivo efficacy against Staphylococcus aureus NCTC 10649M in mouse. It counts as functional. The following applies: Staphylococcus aureus; read-out: ED50. The gist of the method:
as §2

For experiment [6], the system named is Escherichia coli. The experiment can be described thus: In vitro antibacterial activity against gram negative Escherichia coli KNK 437. The following applies: Escherichia coli; read-out: MIC. In kind it is functional. The gist of the method: as §1
Experiment [7] has as its system Staphylococcus aureus. The experiment is described as follows: In vivo efficacy against Staphylococcus aureus NCTC 10649M in mouse protection test after p.o. administration. In kind it is functional. The gist of the method: as §2
The test system of experiment [8] is Burkholderia cepacia. The experiment is described as follows: In vitro antibacterial activity against gram negative Pseudomonas cepacia 2961. It counts as functional. As to conditions: Burkholderia cepacia; read-out: MIC. The gist of the method: as §1
The subject of a further experiment is Enterococcus faecium. The experiment is described as follows: In vitro antibacterial activity against gram-positive Enterococcus faecium ATCC 8043. It counts as functional. As to conditions: Enterococcus faecium, ATCC 8043; read-out: MIC. The gist of the method:
as §1

The subject of experiment [9] is Pseudomonas aeruginosa. The experiment can be described thus: In vitro antibacterial activity against gram negative P. aeruginosa DPHP 5263. In kind it is functional. As to conditions: Pseudomonas aeruginosa, DPHP 5263; read-out: MIC. The gist of the method: as §1
The subject of experiment [10] is Escherichia coli. The experiment can be described thus: In vivo efficacy against Escherichia coli JUHL in mouse protection test after subcutaneous administration. In kind it is functional. The gist of the method:
as §2

The subject of experiment [11] is Burkholderia cepacia. The experiment can be described thus: In vitro antibacterial activity against Pseudomonas cepacia 2961 a ciprofloxacin resistant strain. In kind it is functional. The gist of the method: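 MIC by agar dilution following National Committee for Clinical Laboratory Standards recommendations. P. cepacia 2961 is a ciprofloxacin-resistant strain; S. pyogenes 930 is erythromycin-resistant.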

Experiment [12] has as its system Burkholderia cepacia. The experiment is described as follows: In vitro antibacterial activity against gram negative P. cepacia 2961.
Experiment [13] deals with Mus musculus. The experiment can be described thus: IIn vivo efficacy against Escherichia coli JUHL in mouse protection test after by oral gavage. It counts as functional. The gist of the method:
as §2

For experiment [14], the system named is Mus musculus. The experiment can be described thus: IIn vivo efficacy against Streptococcus pneumoniae ATCC 6303 in mouse protection test after oral administration by oral gavage.
Another experiment concerns Streptococcus pneumoniae. The experiment is described as follows: In vivo efficacy against Streptococcus pneumoniae ATCC 6303 in mouse protection test after s.c. administration. It counts as functional. The gist of the method:
as §2

The test system of experiment [15] is Escherichia coli. The experiment is described as follows: In vivo efficacy against Escherichia coli JUHL in mouse protection test after p.o. administration. It counts as functional. The gist of the method: as §2
The subject of experiment [16] is Pseudomonas aeruginosa. The experiment can be described thus: In vivo efficacy against Pseudomonas aeruginosa 5007 in mouse protection test after subcutaneous administration. It counts as functional. The following applies: Pseudomonas aeruginosa, sc; read-out: ED50. The gist of the method: as §2
The subject of experiment [17] is Mus musculus. The experiment is described as follows: In vivo efficacy against Pseudomonas aeruginosa 5007 in mouse protection test […]. In kind it is functional. The gist of the method:
as §2

The test system of experiment [18] is Mus musculus. The experiment can be described thus: IIn vivo efficacy against Escherichia coli JUHL in mouse protection test after administration by oral gavage. It counts as functional. The gist of the method:
as §2

For experiment [19], the system named is Mus musculus. The experiment is described as follows: In vivo efficacy against Streptococcus pneumoniae ATCC 6303 after administration by oral gavage. It counts as functional. The gist of the method:
as §2

In experiment [20] the test system is Mus musculus. The experiment is described as follows: In vivo efficacy against Streptococcus pneumoniae ATCC 6303 after subcutaneous administration. It counts as functional. The following applies: sc. The gist of the method: as §2
Experiment [21] deals with Mus musculus. The experiment can be described thus: In vivo efficacy against Streptococcus pneumoniae ATCC 6303 in mouse protection test after administration by oral gavage. In kind it is functional. The gist of the method:
as §2

For experiment [22], the system named is Pseudomonas aeruginosa. The experiment can be described thus: In vivo efficacy against Pseudomonas aeruginosa 5007 in mouse protection test after administration by oral gavage. It counts as functional. As to conditions: Pseudomonas aeruginosa, po; read-out: ED50. The gist of the method:
as §2

In experiment [23] the test system is Escherichia coli. The experiment is described as follows: In vitro antibacterial activity against Escherichia coli KNK 437 a ciprofloxacin less sensitive strain. It counts as functional. The gist of the method: as §1
The test system of experiment [24] is Mus musculus. The experiment can be described thus: In vivo efficacy against Escherichia coli JUHL in mouse protection test after administration by oral gavage. It counts as functional. The gist of the method:
as §2

Setting [25] is: Staphylococcus aureus, po, read-out: ED50.
[26] abbreviates: Escherichia coli, sc, read-out: ED50.

Values after ≈ are worked out from the molar mass of the structure shown.

In general, MIC refers to the lowest concentration that inhibits growth of the organism. Usually ED50 stands for the dose at which the effect has come halfway, by size or by number of responders. For the molecule `COCCN[C@H]1CCN(c2c(F)cn3c(=O)c(C(=O)O)cc(C4CC4)c3c2C)C1`, the MIC with Staphylococcus aureus [1] amounted to 1.56 µg/mL (≈ 3.87 µM); with Streptococcus pyogenes, 0.39 µg/mL (≈ 0.967 µM); with Pseudomonas aeruginosa [3], 1.56 µg/mL (≈ 3.87 µM); in the experiment with Staphylococcus aureus [4], 0.05 µg/mL (≈ 0.124 µM); in the experiment with Escherichia coli [6] it was 0.39 µg/mL (≈ 0.967 µM); with Burkholderia cepacia [8], 0.78 µg/mL (≈ 1.93 µM). Also, the MIC in the experiment with Enterococcus faecium amounted to 0.39 µg/mL (≈ 0.967 µM); with Pseudomonas aeruginosa [9], 12.5 µg/mL (≈ 31 µM). Also, the ED50 was > 10 mg/kg with Mus musculus [2], 6.1 mg/kg in the experiment with Staphylococcus aureus [5], 18.1 mg/kg with Staphylococcus aureus [7] (setting [25]) and 2.5 mg/kg with Escherichia coli [10] (setting [26]).

As to `Cc1c(N2CCC3(CCCC3N)C2)c(F)cn2c(=O)c(C(=O)O)cc(C3CC3)c12` (stereo not drawn), the MIC in the experiment on Staphylococcus aureus [1] was determined as 0.78 µg/mL (≈ 1.95 µM); in the experiment on Burkholderia cepacia [11], 3.1 µg/mL (≈ 7.76 µM); with Staphylococcus aureus [4] it was 0.05 µg/mL (≈ 0.125 µM); with Escherichia coli [6] it was 0.2 µg/mL (≈ 0.501 µM); against Burkholderia cepacia [12], 0.78 µg/mL (≈ 1.95 µM); in the experiment on Enterococcus faecium, 0.1 µg/mL (≈ 0.25 µM). Moreover, the MIC in the experiment with Pseudomonas aeruginosa [9] came out at 6.2 µg/mL (≈ 15.5 µM).

As for `CN[C@@H]1CN(c2c(F)cn3c(=O)c(C(=O)O)cc(C4CC4)c3c2C)C[C@@H]1C`, the MIC in the experiment on Staphylococcus aureus [1] was 0.39 µg/mL (≈ 1.04 µM); with Streptococcus pyogenes, 0.1 µg/mL (≈ 0.268 µM); with Pseudomonas aeruginosa [3] it was 0.39 µg/mL (≈ 1.04 µM); in the experiment with Staphylococcus aureus [4], 0.02 µg/mL (≈ 0.0536 µM); in the experiment with Escherichia coli [6], 0.1 µg/mL (≈ 0.268 µM); in the experiment on Burkholderia cepacia [8], 1.56 µg/mL (≈ 4.18 µM). Moreover, the figures for the minimal inhibitory concentration (MIC) in the experiment on Enterococcus faecium and with Pseudomonas aeruginosa [9] were 0.1 µg/mL (≈ 0.268 µM) and 6.1 µg/mL (≈ 16.3 µM), respectively. Further, the values for the ED50 in the experiment with Staphylococcus aureus [5], with Mus musculus [13] and in the experiment on Escherichia coli [10] (setting [26]) were 1.3 mg/kg, 2.7 mg/kg and 0.5 mg/kg, respectively.

For the molecule `Cc1c(N2CC[C@H](C)[C@H](N)C2)c(F)cn2c(=O)c(C(=O)O)cc(C3CC3)c12` (stereo in doubt; 3ss), the median effective dose (ED50) in the experiment on Mus musculus [14] came out at 2 mg/kg; with Streptococcus pneumoniae, 1 mg/kg; in the experiment on Escherichia coli [15] it was 1.4 mg/kg; with Staphylococcus aureus [5] it was 3.3 mg/kg; in the experiment with Staphylococcus aureus [7] it was 0.8 mg/kg; in the experiment with Escherichia coli [10], 0.6 mg/kg. The MIC with Staphylococcus aureus [1] came out at 1.56 µg/mL (≈ 4.18 µM); with Streptococcus pyogenes it was 0.1 µg/mL (≈ 0.268 µM); with Pseudomonas aeruginosa [3], 0.78 µg/mL (≈ 2.09 µM); in the experiment on Staphylococcus aureus [4], 0.05 µg/mL (≈ 0.134 µM); with Escherichia coli [6] it was 0.39 µg/mL (≈ 1.04 µM); with Burkholderia cepacia [8], 1.56 µg/mL (≈ 4.18 µM). For the same molecule, the MIC in the experiment with Enterococcus faecium was 0.2 µg/mL (≈ 0.536 µM); with Pseudomonas aeruginosa [9] it was 12.5 µg/mL (≈ 33.5 µM).

With `Cc1c(N2CC[C@H](N)C2)c(F)cn2c(=O)c(C(=O)O)cc(C3CC3)c12` (stereo in doubt; 3i) [ABT-719], the minimum inhibitory concentration (MIC) in the experiment on Staphylococcus aureus [1] was 0.78 µg/mL (≈ 2.26 µM); in the experiment on Staphylococcus aureus [4] it was 0.02 µg/mL (≈ 0.0579 µM); in the experiment on Escherichia coli [6] it was 0.02 µg/mL (≈ 0.0579 µM); in the experiment on Burkholderia cepacia [8], 0.39 µg/mL (≈ 1.13 µM); with Enterococcus faecium, 0.02 µg/mL (≈ 0.0579 µM). For the same molecule, the median effective dose (ED50) in the experiment on Staphylococcus aureus [5] was found to be 0.8 mg/kg; in the experiment with Pseudomonas aeruginosa [16], 0.5 mg/kg; with Mus musculus [17] it was 2.9 mg/kg; with Staphylococcus aureus [7] (setting [25]), 3 mg/kg; in the experiment with Mus musculus [18] it was 8.3 mg/kg; in the experiment with Mus musculus [19], 10 mg/kg. The results for the 50% effective dose (ED50) in the experiment on Mus musculus [20] and in the experiment on Escherichia coli [10] (setting [26]) were 2.6 mg/kg and 0.3 mg/kg, respectively.

In the case of `Cc1c(N2C[C@H]3CNC[C@H]3C2)c(F)cn2c(=O)c(C(=O)O)cc(C3CC3)c12`, the minimal inhibitory concentration (MIC) with Staphylococcus aureus [1] was 6.2 µg/mL (≈ 16.7 µM); in the experiment on Streptococcus pyogenes, 0.1 µg/mL (≈ 0.269 µM); with Pseudomonas aeruginosa [3] it was 0.2 µg/mL (≈ 0.538 µM); with Staphylococcus aureus [4] it was 0.05 µg/mL (≈ 0.135 µM); in the experiment with Burkholderia cepacia [8], 3.1 µg/mL (≈ 8.35 µM); with Escherichia coli [23], 0.2 µg/mL (≈ 0.538 µM). The values for the MIC in the experiment on Enterococcus faecium and in the experiment on Pseudomonas aeruginosa [9] were 0.1 µg/mL (≈ 0.269 µM) and 6.2 µg/mL (≈ 16.7 µM), respectively. The 50% effective dose (ED50) in the experiment on Streptococcus pneumoniae (Streptococcus pneumoniae, sc, read-out: ED50) came to 1.3 mg/kg; in the experiment on Staphylococcus aureus [5], 1.2 mg/kg; in the experiment on Mus musculus [21], 25.2 mg/kg; in the experiment on Pseudomonas aeruginosa [16], 6.4 mg/kg; with Pseudomonas aeruginosa [22] it was 58.7 mg/kg; in the experiment on Staphylococcus aureus [7] (setting [25]), 12.5 mg/kg. The 50% effective dose (ED50) worked out at 5 mg/kg in the experiment on Mus musculus [24] and 0.7 mg/kg in the experiment on Escherichia coli [10] (setting [26]).
